Assay outcomes: PubChem, several laboratories
GRK2 aptamer HTS = inhibitors of human GRK2 displacing RNA aptamer. 0.59% of 330,000 active. inhibition of aptamer binding, % at 10 µM. bead flow cytometry, FAM-aptamer displacement from GRK2. P25098;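 active means inhibition of aptamer binding above 40%, roughly 3 SD of noise, on plates passing a quality check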;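 further: median bead fluorescence of bound FAM aptamer so fluorescent compounds give negative values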
T cell HTS = modulates CD8 T cell binding to vesicles; AID 2052; 2C CD8+ T cell-vesicle binding, flow cytometry; active compounds read low; response (vesicle binding), % at 7 µM; 0.068% of 330,000 active;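 active means response, share of CD8 T cells binding vesicles, and their 90th percentile fluorescence all below set limits, cut at about 80% in these data, passing the limit was not always enough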;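 further: values below 100% mean blocked vesicle binding to the CD8+ T cells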
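Incubation: binding step 1.5 h, 37 °C, antibody labelling 20 min, ice; system: murine 2C transgenic CD8+ T lymphocytes; technique: cytometric PE anti-B7-1 and Alexa647 anti-CD8 signals after 1% paraformaldehyde fixation; also added: QL9-charged Drosophila Ld/ICAM-1/B7-1 vesicles; control set: naked versus QL9-loaded vesicles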
Keap1-Nrf2 PPI = Keap1-Nrf2 (human) interaction inhibition; Q14145; Keap1 Kelch-Nrf2 peptide fluorescence polarization, 1536-well; inhibition, % at 9.4 µM; 0.15% of 340,000 active; AID 504523; in the data active means inhibition above about 12%; inconclusive means no clear call, values can overlap the other calls; inactive means below about 7.3%;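 further: human Keap1 Kelch domain with fluorescein labeled Nrf2 9mer peptide probe; higher means more block of Keap1 binding to Nrf2 peptide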
C-LANA FP = KSHV C-LANA DNA binding inhibition; MBP-C-LANA/FAM-LBS DNA binding, fluorescence polarization; inhibition, % at 9 µM; 0.078% of 340,000 active; AID 504423;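 active means highest replicate inhibition at or above 60% at 9 µM, even if other replicates fall short; inactive means all replicates below 60% inhibition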
EBV gp42 inh = blocks Epstein-Barr virus glycoprotein 42 binding | Fluorescence polarization binding assay, mP read-out | inhibition, % (tested at 21.74 µM) | 0.42% of 220,000 active; in the data active means inhibition above about 50%
Target sequence (Q1HVG2 whole entry, looked up): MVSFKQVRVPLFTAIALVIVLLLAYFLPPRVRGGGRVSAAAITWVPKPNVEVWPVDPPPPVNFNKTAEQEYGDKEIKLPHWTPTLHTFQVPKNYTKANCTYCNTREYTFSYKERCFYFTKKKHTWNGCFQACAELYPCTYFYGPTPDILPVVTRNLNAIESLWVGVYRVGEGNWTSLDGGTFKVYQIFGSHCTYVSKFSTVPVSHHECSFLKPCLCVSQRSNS
MEX-5 binding = C. elegans MEX-5 TCR-2 RNA binding activity. Q9XUB2. MEX-5/FITC-TCR2 RNA binding, fluorescence polarization; active compounds read low. activity score (negative = inhibition of binding), % at 10 µM. 0.38% of 300,000 active;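 active means inhibition past about -25% in most replicates, and total fluorescence under double the plate's negative control median, limit read from the data; inconclusive means replicates evenly split on the limit, or fluorescence at least double controls; inactive means too little inhibition in most replicates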
Target sequence (Q9XUB2 whole entry, looked up): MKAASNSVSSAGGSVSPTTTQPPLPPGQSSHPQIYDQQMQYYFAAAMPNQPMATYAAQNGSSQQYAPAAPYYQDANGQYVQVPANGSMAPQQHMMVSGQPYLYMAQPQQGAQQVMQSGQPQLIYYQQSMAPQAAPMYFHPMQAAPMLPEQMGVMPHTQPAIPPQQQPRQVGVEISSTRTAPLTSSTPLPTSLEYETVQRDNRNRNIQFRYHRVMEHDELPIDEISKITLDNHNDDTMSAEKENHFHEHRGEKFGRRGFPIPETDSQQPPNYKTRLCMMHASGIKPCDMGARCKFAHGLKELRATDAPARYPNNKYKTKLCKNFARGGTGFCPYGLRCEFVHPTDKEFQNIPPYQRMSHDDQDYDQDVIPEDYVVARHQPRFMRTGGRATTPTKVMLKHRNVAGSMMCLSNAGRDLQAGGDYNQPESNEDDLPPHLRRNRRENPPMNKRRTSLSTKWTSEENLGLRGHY
Keap1 Kelch bind = binds and thermally shifts human Keap1 Kelch domain. shares compounds with Keap1-Nrf2 PPI. Keap1 Kelch thermal shift, delta Tm; active compounds read high. max delta Tm, degrees C. 8% of 400 active; in the data active means max delta Tm above about 0.48 degrees C
Sypro dye melt = dye artifact in Keap1 thermal shift counter-screen; Sypro Orange dye-only thermal melt, no protein, delta Tm; top dose 26 µM; shares compounds with Keap1-Nrf2 PPI; 140 tested, under 10 active; AID 651858; delta Tm, degrees C (concentration not given with the values);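 active means at highest dose tested, delta Tm positive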
Each line names hits and unclear results; the compound was inactive in the other large screens (follow-up assays come after a bar, where shown). Hits are enriched below; roughly 1.3% of the tested compounds scored in any of these assays.

Cc1ccc(C2C3CN(C(C)C)CC=C3C(C#N)=C(N)C2(C#N)C#N)cc1 (stereo unspecified)	Keap1-Nrf2 PPI 23, EBV gp42 inh 89, MEX-5 binding -28 | Keap1 Kelch bind inactive
CC(C)CCN1C(=O)c2cccc3c(N)ccc(c23)C1=O	Keap1-Nrf2 PPI 71, C-LANA FP 96 (no result: EBV gp42 inh, MEX-5 binding) | Keap1 Kelch bind inactive
Cc1cc(Nc2ccccc2)n(CCOC(=O)COc2ccccc2)n1	none
O=C(/C=C/c1ccccc1Cl)NCCCn1ccnc1	Keap1-Nrf2 PPI 38 (no result: EBV gp42 inh) | Keap1 Kelch bind inactive
N[C@@H]1CONC1=O	none (no result: Keap1-Nrf2 PPI, C-LANA FP)
CCN1CC=C2C(C#N)=C(N)C(C#N)(C#N)C(CCc3ccccc3)C2C1 (stereo unspecified)	Keap1-Nrf2 PPI 22, EBV gp42 inh 81 (no result: MEX-5 binding) | Keap1 Kelch bind inactive
O=C1C(Cl)=C(NS(=O)(=O)c2ccc([N+](=O)[O-])cc2)C(=O)c2ccccc21	Keap1-Nrf2 PPI 20 | Keap1 Kelch bind 0.76
CCCCNC(=S)Nc1ccc(OC)nc1	Keap1-Nrf2 PPI 12 | Keap1 Kelch bind inactive
Cn1c(=O)c(N)c2c3c(c(Br)ccc31)C(=O)c1ccccc1-2	Keap1-Nrf2 PPI 31, C-LANA FP 124, EBV gp42 inh 171, MEX-5 binding -39 | Keap1 Kelch bind inactive
COCCCN1C(=O)c2ccc(C(=O)Nc3ccc(C)cc3C)cc2C1=O	Keap1-Nrf2 PPI 39 (no result: EBV gp42 inh) | Keap1 Kelch bind inactive
O=C(NCC1CCCO1)NC1CCCCC1 (stereo unspecified)	none
COC(=O)[C@H](Cc1ccccc1)NC(=O)N1CCCCC1	none
COc1ccccc1N1CCN(c2nnc(-c3ccc(F)cc3)c3ccccc23)CC1	none
O=C(Nc1ccccc1C(=O)N1CCCCCC1)c1ccc(F)cc1	Keap1-Nrf2 PPI 35 (no result: EBV gp42 inh) | Keap1 Kelch bind inactive | Sypro dye melt inactive
Fc1ccc(C2=CC(c3ccco3)n3ncnc3N2)cc1 (stereo unspecified)	Keap1-Nrf2 PPI 19, MEX-5 binding -51 | Keap1 Kelch bind inactive
CN(C)c1ccc(/C=N/NC(=O)CCC(=O)NCc2ccccc2)cc1	Keap1-Nrf2 PPI 53 | Keap1 Kelch bind inactive
Nc1c(Cl)ncnc1NCc1ccccc1	Keap1-Nrf2 PPI 31 (no result: EBV gp42 inh) | Keap1 Kelch bind inactive
COc1ccc(NC(=O)CCS(=O)(=O)c2ccccc2)c(OC)c1	none
CCC1OC23CCCCC2C(C#N)(C(=N)O3)C1(C#N)C#N (stereo unspecified)	Keap1-Nrf2 PPI 27 | Keap1 Kelch bind inactive | Sypro dye melt inactive
CCC1=NN(C(=O)C(=O)Nc2ccc(OC)cc2)C(O)(C(F)(F)F)C1 (stereo unspecified)	none
CCC(=O)c1ccc(OCC(=O)OCC(=O)c2cc(C)n(C3CC3)c2C)cc1	none (no result: EBV gp42 inh)
N/C(=N/OC(=O)c1ccc(Cl)cc1)c1ncc([N+](=O)[O-])s1	Keap1-Nrf2 PPI 22 | Keap1 Kelch bind inactive | Sypro dye melt inactive
CNC(=S)Nc1cccc(C(=O)OC)c1	Keap1-Nrf2 PPI 41 (no result: C-LANA FP) | Keap1 Kelch bind inactive | Sypro dye melt inactive
CC1(C)Cc2ccccc2C(=NCCCCCC(=O)O)N1	none (no result: GRK2 aptamer HTS, T cell HTS, Keap1-Nrf2 PPI, C-LANA FP)
CN1CCC(N(C)C(=O)COc2ccccc2Cl)CC1	none (no result: EBV gp42 inh, MEX-5 binding)
O=C(Cc1ccccc1)NCC(=O)N/N=C/c1ccc(C(=O)O)cc1	none (no result: EBV gp42 inh)
COC(CNC(=O)C(=O)Nc1cc2c3c(c1)CC(=O)N3CCC2)OC	none (no result: EBV gp42 inh)
O=S(=O)(c1ccc(Cl)c(C(F)(F)F)c1)N1CCN(CC(O)COCC2CCCO2)CC1 (stereo unspecified)	none
CCc1cc[n+](-c2nc([O-])sc2C=O)cc1	Keap1-Nrf2 PPI 29, EBV gp42 inh 87, MEX-5 binding -50 | Keap1 Kelch bind inactive
O=C(Nc1cccc(F)c1)Nc1ccnn1C1CCN(C(=O)CCN2CCCO2)CC1	none (no result: EBV gp42 inh)
CC[C@H](C)[C@H](NC(=O)OCc1ccccc1)C(=O)OCC(=O)N1CCN(c2ccc(F)cc2)CC1	Keap1-Nrf2 PPI 26 (no result: GRK2 aptamer HTS, T cell HTS, EBV gp42 inh, MEX-5 binding) | Keap1 Kelch bind inactive | Sypro dye melt inactive
O=C(Nc1ccccc1[N+](=O)[O-])c1ccc(S(=O)(=O)N2CCCC2)cc1	none (no result: EBV gp42 inh)
O=C(C1=C(O)C(=O)N(c2nccs2)C1c1ccccc1)c1cc2ccccc2o1 (stereo unspecified)	Keap1-Nrf2 PPI 42, EBV gp42 inh 157 | Keap1 Kelch bind inactive
O=C1C(Cl)=C(NCc2ccco2)C(=O)c2ccccc21	none (no result: GRK2 aptamer HTS, T cell HTS, EBV gp42 inh, MEX-5 binding)
O=C(NCc1ccc(Cl)cc1)c1cc(=O)[nH]c2ccccc12	Keap1-Nrf2 PPI 59 (no result: EBV gp42 inh) | Keap1 Kelch bind inactive
O=C1c2ccccc2-c2onc3ccc(N4CCCC4)c1c23	Keap1-Nrf2 PPI 16, MEX-5 binding inconclusive (no result: GRK2 aptamer HTS, T cell HTS) | Keap1 Kelch bind inactive
COc1ccc([N+](=O)[O-])cc1NC(=O)c1cccs1	none
Cc1ccc(Nc2c(O)nc[nH]c2=O)cc1	none (no result: GRK2 aptamer HTS, T cell HTS, EBV gp42 inh, MEX-5 binding)
Cc1ccccc1NS(=O)(=O)c1ccc(C(=O)OCC(=O)NCC(C)C)cc1	none
COc1ccc2c(c1)/C(=C/c1cc(OC)c(OC)c(OC)c1)C(=O)N2	none (no result: GRK2 aptamer HTS, T cell HTS, EBV gp42 inh, MEX-5 binding)
Nc1cccc(N2C(=O)c3cccc4c(N)ccc(c34)C2=O)c1	Keap1-Nrf2 PPI 17, C-LANA FP 88, MEX-5 binding inconclusive (no result: EBV gp42 inh) | Keap1 Kelch bind inactive
Cc1cc2nc3c(=O)[nH]c(=S)[nH]c3nc2cc1NC(=O)C(F)(F)F	Keap1-Nrf2 PPI 27, MEX-5 binding inconclusive (no result: EBV gp42 inh) | Keap1 Kelch bind inactive
Cc1nc(NC(=O)CSc2nnc(C3CC3)n2N)c(Cl)cc1Cl	none (no result: EBV gp42 inh, MEX-5 binding)
Cc1c(/C=N/O)c2ccccn2c1C(=O)c1ccc(F)cc1	none (no result: EBV gp42 inh)
Nc1nc(NCC(=O)O)nc(NCc2ccccc2)c1[N+](=O)[O-]	none (no result: EBV gp42 inh)
Cc1nnc(NC(=O)CSc2nc3ccccc3[nH]2)s1	none
COc1ccc(C2C=C(c3ccccc3)Nc3nnnn32)cc1 (stereo unspecified)	none
CC(=O)N1CCN(c2nnc(-c3ccccc3)c3ccccc23)CC1	none (no result: EBV gp42 inh)
COCCSc1nc2c(c(=O)[nH]c(=O)n2C)n1CCCc1ccccc1	none (no result: EBV gp42 inh)
Cc1ccc(OCC(=O)Nc2ccc(N3CCN(S(C)(=O)=O)CC3)cc2)cc1C	none
CCC(CC)c1nnc(NC(=O)c2cccc(S(=O)(=O)N3CCOCC3)c2)s1	none (no result: EBV gp42 inh, MEX-5 binding)
